In PMC9099131 (Clinical and Translational Science, 2022):
Converted amounts (≈) assume the structure as drawn.

Columns and labels:
[1] = Single-dose plasma pharmacokinetics of trazpiroben alone and with esomeprazole; assay type: in vivo, human (healthy adults); details: for AUC∞, Geometric LSM / Cmax, Geometric LSM: ANOVA
Summary of the method: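 Healthy adults dosed orally with 25 mg on day 1; after a 4-day washout, the proton pump inhibitor was given at 40 mg once daily on days 8–12, with 25 mg co-dosed 1 h after it on day 11 following a ≥10 h fast. Plasma was sampled predose to 48 h and assayed by validated LC-MS/MS (0.05–50.00 ng/ml), with BLQ values set to zero. Noncompartmental parameters were derived, and ln AUC∞/Cmax were analysed by ANOVA (treatment fixed, participant random).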

[2] = ref data on file, cited from earlier work
[3] = trazpiroben 25 mg alone, N = 12
[4] = trazpiroben 25 mg and esomeprazole 40 mg, N = 12
[5] = plasma, single oral dose trazpiroben 25 mg alone, N = 12
[6] = single dose alone or in the presence of esomeprazole
[7] = single oral dose trazpiroben 25 mg alone, N = 12
[8] = single oral dose trazpiroben 25 mg with esomeprazole 40 mg once daily, N = 12
[9] = trazpiroben 25 mg with esomeprazole 40 mg vs alone
[10] = single oral dose of trazpiroben 25 mg alone on day 1

O=C(O)c1cccc(CN2CN(C3CCCCC3)C3(CCN(CCCC(=O)c4ccccc4)CC3)C2=O)c1 [Trazpiroben]
AUC∞, Geometric LSM [1, 3]: 44.03 ng·h/mL | Cmax, Geometric LSM [1, 3]: 19.76 ng/mL | AUC∞, Geometric LSM [1, 4]: 38.85 ng·h/mL | Cmax, Geometric LSM [1, 4]: 17.24 ng/mL | AUC∞, Geo. mean (CV%) [1, 5]: 44.03 (27.50) ng h/ml | Cmax, Geo. mean (CV%) [1, 5]: 19.76 (36.50) ng/ml | Tmax, Median (min, max) [1, 5]: 1.00 (0.50, 1.53) h | t1/2, Mean (±SD) [1, 5]: 6.21 ± 3.96 h | approximate half-life of biphasic decline [1, 6]: 6 to 7 h | time postdose at which mean plasma concentration peaked [1, 6]: around 1 h | CL/F, Geo. mean (CV%) [1, 7]: 567.90 (27.50) L/h | Vz/F, Geo. mean (CV%) [1, 7]: 4137.00 (77.80) L | CL/F, Geo. mean (CV%) [1, 8]: 643.50 (31.10) L/h | Vz/F, Geo. mean (CV%) [1, 8]: 4716.00 (102.00) L | GMR for plasma AUC∞ lower following co-administration versus trazpiroben alone [1, 9]: 11.8% | GMR for plasma Cmax lower following co-administration versus trazpiroben alone [1, 9]: 12.8% | vital sign and ECG parameters (following both treatments): no clinically meaningful changes | tolerability (healthy adults, administration alone and alongside esomeprazole): well‐tolerated | CNS or cardiovascular safety concerns (single agent or co-administered with esomeprazole): no CNS or cardiovascular safety concerns were observed | Number of participants with treatment‐emergent AEs [10]: 2 (17) n (%) | Participants reporting AEs: Folliculitis [10]: 0 (0) n (%) | Participants reporting AEs: General disorders and administration site conditions [10]: 0 (0) n (%) | Participants reporting AEs: Headache [10]: 1 (8) n (%) | Participants reporting AEs: Infections and infestations [10]: 0 (0) n (%) | Participants reporting AEs: Influenza‐like illness [10]: 0 (0) n (%) | Participants reporting AEs: Menstruation delayed [10]: 0 (0) n (%) | Participants reporting AEs: Nervous system disorders [10]: 1 (8) n (%) | Participants reporting AEs: Oropharyngeal pain [10]: 0 (0) n (%) | Participants reporting AEs: Reproductive system and breast disorders [10]: 0 (0) n (%) | Participants reporting AEs: Respiratory, thoracic, and mediastinal disorders [10]: 1 (8) n (%) | Participants reporting AEs: Throat irritation [10]: 1 (8) n (%) | Participants reporting AEs: Vessel puncture site pain [10]: 0 (0) n (%) | Participants reporting AEs: Vessel puncture site reaction [10]: 0 (0) n (%) | deaths, serious AEs, discontinuations due to AEs (whole study, 12 participants): No deaths, serious AEs, or discontinuations due to AEs were reported | mean solubility ([2]; pH 1.15): 1210 µg/mL | solubility ([2]; pH 6.97): 50 µg/mL (≈ 96.6 µM)
